Each block holds one molecule with its values, some of them ahead of it.
Tests used:
TGF-beta receptor type-1 [1] = molecular target: T1, TGF-beta receptor type-1 (Homo sapiens, UniProt P36897); experiment: Stimulation of Transforming growth factor beta receptor I kinase in HepG2 cells; format: functional, cell-based
T1 sequence (P36897 whole entry): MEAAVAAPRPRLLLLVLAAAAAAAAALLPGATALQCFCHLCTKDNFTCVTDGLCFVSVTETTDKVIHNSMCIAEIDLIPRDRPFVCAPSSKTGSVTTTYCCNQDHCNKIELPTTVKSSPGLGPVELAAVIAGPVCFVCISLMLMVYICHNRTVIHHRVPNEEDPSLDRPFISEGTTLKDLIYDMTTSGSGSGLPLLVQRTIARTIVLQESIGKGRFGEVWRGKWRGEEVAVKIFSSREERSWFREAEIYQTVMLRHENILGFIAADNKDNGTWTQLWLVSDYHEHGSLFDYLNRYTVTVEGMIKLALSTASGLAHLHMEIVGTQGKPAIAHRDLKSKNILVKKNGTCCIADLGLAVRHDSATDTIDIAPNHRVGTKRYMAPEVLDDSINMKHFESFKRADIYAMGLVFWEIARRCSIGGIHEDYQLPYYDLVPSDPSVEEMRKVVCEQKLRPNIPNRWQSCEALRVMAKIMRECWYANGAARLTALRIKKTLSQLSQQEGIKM

TGF-beta receptor type-1 [2] = molecular target: T1, TGF-beta receptor type-1; experiment: Binding affinity to Activin A receptor type II-like kinase (ALK5) in fluorescence polarization binding assay; Range is (1.375-9.154)
How it was run: (§1)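 Purified recombinant GST-ALK5 (residues 198–503), final 10 nM by active-site titration, in 62.5 mM HEPES pH 7.5, 1 mM DTT, 12.5 mM MgCl2, 1.25 mM CHAPS with 1 nM rhodamine green-labelled ATP-competitive ligand. Test compound added over a concentration series, plate read immediately by fluorescence polarization (ex 485/em 530 nm). Binding pIC50 from concentration–response curves; mean of two or more experiments, 95% confidence limits converted to IC50.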

MAP kinase p38 [3] = molecular target: T2, MAP kinase p38 (Homo sapiens, UniProt O15264+Q15759+Q16539+P53778); experiment: Displacement of ATP from Mitogen-activated protein kinase p38 in fluorescence polarization assay; Range is (0.242-0.545)
How it was run: (§2)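 p38 MAP kinase binding measured by fluorescence polarization: displacement of a fluorescently labelled ATP-competitive inhibitor by a compound concentration series gives a binding IC50. Runs were duplicated or repeated as three separate experiments; 95% confidence limits on pIC50 were converted to IC50 limits.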

TGF-beta receptor type-1 [4] = molecular target: T1, TGF-beta receptor type-1; experiment: Inhibition of recombinant Activin A receptor type II-like kinase (ALK5) expressed in baculovirus/Sf9 cells; format: cell-based
TGF-beta receptor type-1 [5] = molecular target: T1, TGF-beta receptor type-1
MAP kinase p38 [6] = molecular target: T2, MAP kinase p38; experiment: Displacement of ATP from p38 MAP kinase by fluorescence polarization assay; format: protein assay; how it was run: as §2
TGF-beta receptor type-1 [7] = molecular target: T1, TGF-beta receptor type-1; experiment: Binding affinity to Activin A receptor type II-like kinase (ALK5) in fluorescence polarization binding assay; Range is (0.029-0.032)
TGF-beta receptor type-1 [8] = molecular target: T1, TGF-beta receptor type-1; experiment: Binding affinity for Activin A receptor type II-like kinase (ALK5) in fluorescence polarization binding assay
How it was run: (§3)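 Purified recombinant GST-ALK5 (residues 198–503), final 10 nM by active-site titration, in 62.5 mM HEPES pH 7.5, 1 mM DTT, 12.5 mM MgCl2, 1.25 mM CHAPS with 1 nM rhodamine green-labelled ATP-competitive ligand. Test compound added over a concentration range; plates read immediately for fluorescence polarization (ex 485/em 530 nm). Binding pIC50 from concentration–response curves; means of two or more experiments, mean pIC50 converted to IC50, with 95% confidence limits.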

TGF-beta receptor type-1 [9] = molecular target: T1, TGF-beta receptor type-1; experiment: Binding affinity to Activin A receptor type II-like kinase (ALK5) in fluorescence polarization binding assay; Range is (0.021-0.042); how it was run: as §1
TGF-beta receptor type-1 [10] = molecular target: T1, TGF-beta receptor type-1; remark: listed apart in the source
TGF-beta receptor type-1 [11] = molecular target: T1, TGF-beta receptor type-1; experiment: Binding affinity to Activin A receptor type II-like kinase (ALK5) in fluorescence polarization binding assay; Range is (2.423-6.540); how it was run: as §3
TGF-beta receptor type-1 [12] = molecular target: T1, TGF-beta receptor type-1; experiment: Binding affinity to Activin A receptor type II-like kinase (ALK5) in fluorescence polarization binding assay; Range is (0.038-0.042); how it was run: as §1
TGF-beta receptor type-1 [13] = molecular target: T1, TGF-beta receptor type-1; experiment: Binding affinity to Activin A receptor type II-like kinase (ALK5) in fluorescence polarization binding assay; Range is (5.326-22.574); how it was run: as §1
TGF-beta receptor type-1 [14] = molecular target: T1, TGF-beta receptor type-1; experiment: Binding affinity to Activin A receptor type II-like kinase (ALK5) in fluorescence polarization binding assay; Range is (3.221-19.588); how it was run: as §3
TGF-beta receptor type-1 [15] = molecular target: T1, TGF-beta receptor type-1; experiment: Binding affinity to Activin A receptor type II-like kinase (ALK5) in fluorescence polarization binding assay; Range is (0.289-3.621); how it was run: as §3
MAP kinase p38 [16] = molecular target: T2, MAP kinase p38; experiment: Displacement of ATP from Mitogen-activated protein kinase p38 in fluorescence polarization assay; Range is (0.208-1.155); how it was run: as §2
TGF-beta receptor type-1 [17] = molecular target: T1, TGF-beta receptor type-1; remark: listed apart in the source
TGF-beta receptor type-1 [18] = molecular target: T1, TGF-beta receptor type-1; experiment: Binding affinity to Activin A receptor type II-like kinase (ALK5) in fluorescence polarization binding assay; Range is (0.864-3.661); how it was run: as §3
TGF-beta receptor type-1 [19] = molecular target: T1, TGF-beta receptor type-1; experiment: Binding affinity to Activin A receptor type II-like kinase (ALK5) in fluorescence polarization binding assay; Range is (0.356-4.455); how it was run: as §1
[20] = molecular target: Mitogen-activated protein kinase kinase kinase 11 (Homo sapiens, UniProt Q16584); experiment: Inhibition of MLK3 kinase binding in fluorescence polarization assay
Chain of Mitogen-activated protein kinase kinase kinase 11 (Q16584 whole entry): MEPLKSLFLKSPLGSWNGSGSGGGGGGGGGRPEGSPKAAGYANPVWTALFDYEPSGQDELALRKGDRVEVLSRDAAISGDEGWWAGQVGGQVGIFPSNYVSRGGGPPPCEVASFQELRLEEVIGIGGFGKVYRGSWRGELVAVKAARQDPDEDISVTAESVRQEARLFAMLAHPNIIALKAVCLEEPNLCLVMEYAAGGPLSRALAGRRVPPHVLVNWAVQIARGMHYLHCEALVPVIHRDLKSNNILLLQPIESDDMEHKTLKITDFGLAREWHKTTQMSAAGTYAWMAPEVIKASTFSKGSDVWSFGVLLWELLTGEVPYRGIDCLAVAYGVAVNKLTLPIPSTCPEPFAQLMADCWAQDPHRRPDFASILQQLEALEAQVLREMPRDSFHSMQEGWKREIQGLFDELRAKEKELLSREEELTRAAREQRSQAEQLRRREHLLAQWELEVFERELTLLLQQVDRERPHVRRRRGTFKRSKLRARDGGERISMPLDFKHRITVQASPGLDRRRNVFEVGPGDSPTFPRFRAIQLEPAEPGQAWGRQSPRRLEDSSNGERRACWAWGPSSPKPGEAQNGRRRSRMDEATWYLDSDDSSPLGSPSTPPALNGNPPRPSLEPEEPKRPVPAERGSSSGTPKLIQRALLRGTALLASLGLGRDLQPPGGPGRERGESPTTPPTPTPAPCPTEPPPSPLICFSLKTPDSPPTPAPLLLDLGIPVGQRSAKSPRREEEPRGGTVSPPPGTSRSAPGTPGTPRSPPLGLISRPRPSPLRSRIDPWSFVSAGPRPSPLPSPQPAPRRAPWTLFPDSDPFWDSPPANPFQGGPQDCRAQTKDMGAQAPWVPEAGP

[21] = molecular target: Ribosomal protein S6 kinase alpha-5 (Homo sapiens, UniProt O75582); experiment: Inhibition of MSK-1 kinase binding in fluorescence polarization assay
Chain of Ribosomal protein S6 kinase alpha-5 (O75582 whole entry): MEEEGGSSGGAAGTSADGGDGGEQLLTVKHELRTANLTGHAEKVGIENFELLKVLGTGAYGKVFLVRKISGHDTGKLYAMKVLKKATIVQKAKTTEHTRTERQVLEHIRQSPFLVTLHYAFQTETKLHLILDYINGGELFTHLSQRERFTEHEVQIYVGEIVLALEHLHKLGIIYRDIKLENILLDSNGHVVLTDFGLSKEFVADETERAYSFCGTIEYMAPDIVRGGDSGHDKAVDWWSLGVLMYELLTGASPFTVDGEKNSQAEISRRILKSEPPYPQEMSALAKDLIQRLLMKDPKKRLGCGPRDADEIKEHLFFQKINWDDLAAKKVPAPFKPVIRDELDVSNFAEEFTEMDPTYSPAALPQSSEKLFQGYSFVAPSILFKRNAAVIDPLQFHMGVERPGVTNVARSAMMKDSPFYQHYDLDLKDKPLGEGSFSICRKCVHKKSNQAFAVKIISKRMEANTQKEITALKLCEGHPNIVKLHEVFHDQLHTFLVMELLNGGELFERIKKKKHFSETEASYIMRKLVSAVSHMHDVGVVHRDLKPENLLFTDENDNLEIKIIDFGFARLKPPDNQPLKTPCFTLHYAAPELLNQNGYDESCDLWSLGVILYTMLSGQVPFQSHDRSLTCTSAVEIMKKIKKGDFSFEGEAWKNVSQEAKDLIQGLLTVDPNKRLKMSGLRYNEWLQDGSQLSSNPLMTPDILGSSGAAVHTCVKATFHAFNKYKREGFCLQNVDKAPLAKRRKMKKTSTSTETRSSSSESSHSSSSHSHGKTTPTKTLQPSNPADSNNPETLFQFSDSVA

[22] = molecular target: Serine/threonine-protein kinase B-raf (Homo sapiens, UniProt P15056); experiment: Inhibition of Protein kinase Raf-B binding in fluorescence polarization assay
Chain of Serine/threonine-protein kinase B-raf (P15056 whole entry): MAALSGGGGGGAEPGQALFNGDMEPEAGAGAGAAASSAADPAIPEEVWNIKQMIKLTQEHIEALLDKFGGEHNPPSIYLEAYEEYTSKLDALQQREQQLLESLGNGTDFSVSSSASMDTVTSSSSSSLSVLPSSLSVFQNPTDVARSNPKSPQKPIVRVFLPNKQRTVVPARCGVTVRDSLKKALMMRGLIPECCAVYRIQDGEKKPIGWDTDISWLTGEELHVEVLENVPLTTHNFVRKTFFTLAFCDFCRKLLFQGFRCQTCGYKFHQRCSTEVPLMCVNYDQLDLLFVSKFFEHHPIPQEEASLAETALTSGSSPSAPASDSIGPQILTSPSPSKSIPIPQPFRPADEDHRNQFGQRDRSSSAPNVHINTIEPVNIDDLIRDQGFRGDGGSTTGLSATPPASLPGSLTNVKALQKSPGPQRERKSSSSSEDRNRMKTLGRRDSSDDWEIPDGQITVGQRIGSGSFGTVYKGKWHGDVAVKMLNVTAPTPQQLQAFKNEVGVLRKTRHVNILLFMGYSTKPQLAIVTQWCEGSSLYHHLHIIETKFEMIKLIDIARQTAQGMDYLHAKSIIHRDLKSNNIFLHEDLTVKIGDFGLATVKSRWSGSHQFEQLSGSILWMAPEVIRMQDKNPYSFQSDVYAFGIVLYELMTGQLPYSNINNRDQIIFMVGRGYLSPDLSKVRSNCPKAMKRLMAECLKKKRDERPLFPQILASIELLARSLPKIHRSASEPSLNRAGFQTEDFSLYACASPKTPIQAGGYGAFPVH

[23] = molecular target: Mitogen-activated protein kinase 10 (Homo sapiens, UniProt P53779); experiment: Inhibition of c-Jun N-terminal kinase 3-alpha binding in HTRF assay
Chain of Mitogen-activated protein kinase 10 (P53779 whole entry): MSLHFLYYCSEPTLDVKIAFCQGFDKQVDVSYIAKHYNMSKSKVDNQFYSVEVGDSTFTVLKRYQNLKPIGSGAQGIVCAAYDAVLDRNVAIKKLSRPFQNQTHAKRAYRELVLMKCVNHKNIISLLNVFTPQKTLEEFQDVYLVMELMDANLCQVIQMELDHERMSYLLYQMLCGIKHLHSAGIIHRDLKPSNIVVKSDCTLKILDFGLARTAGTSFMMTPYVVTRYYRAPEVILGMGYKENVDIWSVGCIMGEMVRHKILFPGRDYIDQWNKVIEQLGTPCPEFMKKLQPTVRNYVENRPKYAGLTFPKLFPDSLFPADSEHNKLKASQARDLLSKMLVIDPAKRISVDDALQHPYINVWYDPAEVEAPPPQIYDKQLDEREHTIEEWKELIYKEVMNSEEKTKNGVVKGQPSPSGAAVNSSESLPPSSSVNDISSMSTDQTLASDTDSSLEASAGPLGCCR

[24] = molecular target: Mitogen-activated protein kinase 8 (Homo sapiens, UniProt P45983); experiment: Inhibition of c-Jun N-terminal kinase 1-alpha 1 binding in fluorescence polarization assay
Chain of Mitogen-activated protein kinase 8 (P45983 whole entry): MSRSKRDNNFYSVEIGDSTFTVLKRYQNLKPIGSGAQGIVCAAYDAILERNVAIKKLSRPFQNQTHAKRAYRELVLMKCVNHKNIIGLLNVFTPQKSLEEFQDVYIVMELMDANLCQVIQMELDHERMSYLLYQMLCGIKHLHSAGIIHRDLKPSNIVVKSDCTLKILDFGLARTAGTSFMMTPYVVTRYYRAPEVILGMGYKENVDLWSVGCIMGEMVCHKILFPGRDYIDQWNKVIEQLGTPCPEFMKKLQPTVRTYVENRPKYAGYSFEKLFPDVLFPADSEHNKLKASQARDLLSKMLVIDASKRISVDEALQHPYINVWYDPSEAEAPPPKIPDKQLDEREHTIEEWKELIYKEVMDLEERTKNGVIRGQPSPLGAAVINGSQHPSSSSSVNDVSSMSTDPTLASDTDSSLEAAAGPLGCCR

[25] = molecular target: Proto-oncogene tyrosine-protein kinase LCK (Mus musculus, UniProt P06240); experiment: Inhibition of p56 Lck tyrosine kinase binding in HTRF assay
Chain of Proto-oncogene tyrosine-protein kinase LCK (P06240 whole entry): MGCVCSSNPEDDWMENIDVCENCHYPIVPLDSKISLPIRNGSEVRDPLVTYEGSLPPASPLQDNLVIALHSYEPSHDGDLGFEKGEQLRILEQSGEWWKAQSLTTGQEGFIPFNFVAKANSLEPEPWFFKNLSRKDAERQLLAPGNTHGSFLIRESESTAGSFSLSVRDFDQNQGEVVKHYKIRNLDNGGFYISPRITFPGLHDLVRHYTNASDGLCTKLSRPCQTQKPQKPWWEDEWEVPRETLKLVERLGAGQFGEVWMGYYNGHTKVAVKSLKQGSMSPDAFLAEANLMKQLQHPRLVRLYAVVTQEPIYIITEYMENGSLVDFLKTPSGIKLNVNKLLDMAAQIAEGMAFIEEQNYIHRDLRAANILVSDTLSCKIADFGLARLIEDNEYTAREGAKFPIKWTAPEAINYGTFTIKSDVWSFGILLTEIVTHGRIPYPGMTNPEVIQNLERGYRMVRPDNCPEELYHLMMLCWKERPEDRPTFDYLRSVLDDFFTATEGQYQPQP

[26] = molecular target: T3, Tyrosine-protein kinase ITK/TSK (Homo sapiens, UniProt Q08881)
T3 sequence (Q08881 whole entry): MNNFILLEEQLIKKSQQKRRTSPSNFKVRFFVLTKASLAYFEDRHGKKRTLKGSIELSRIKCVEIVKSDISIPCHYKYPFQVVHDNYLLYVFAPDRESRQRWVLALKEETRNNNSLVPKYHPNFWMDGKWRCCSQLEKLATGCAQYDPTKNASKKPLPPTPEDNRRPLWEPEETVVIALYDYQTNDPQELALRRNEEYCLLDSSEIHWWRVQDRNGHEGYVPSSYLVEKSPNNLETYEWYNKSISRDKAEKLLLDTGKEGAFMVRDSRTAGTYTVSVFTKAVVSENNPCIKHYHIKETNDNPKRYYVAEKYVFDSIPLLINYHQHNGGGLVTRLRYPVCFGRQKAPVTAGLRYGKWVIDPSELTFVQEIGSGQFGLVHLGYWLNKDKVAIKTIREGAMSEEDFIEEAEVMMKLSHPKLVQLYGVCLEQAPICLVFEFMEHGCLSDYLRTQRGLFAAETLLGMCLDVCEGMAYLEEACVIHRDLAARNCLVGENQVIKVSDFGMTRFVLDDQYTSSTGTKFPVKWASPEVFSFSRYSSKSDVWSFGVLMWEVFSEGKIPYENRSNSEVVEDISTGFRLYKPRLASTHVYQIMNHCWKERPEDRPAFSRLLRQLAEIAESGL

TGF-beta receptor type-1 [27] = molecular target: T1, TGF-beta receptor type-1; experiment: Binding affinity to Activin A receptor type II-like kinase (ALK5) in fluorescence polarization binding assay; Range is (0.783-1.764); how it was run: as §1

SMILES: Nc1nc(-c2cccc(Cl)c2)c(-c2ccc3ncccc3n2)s1 [GW780159X]
IC50 (MAP kinase p38 [3]): 360 nM | IC50 (TGF-beta receptor type-1 [1]): 0.01 µM | IC50 (TGF-beta receptor type-1 [4]): 10 nM | IC50 (TGF-beta receptor type-1 [5]): 20 nM

SMILES: Cc1ccc2nccc(-c3sc(N)nc3-c3ccccn3)c2n1
IC50 (TGF-beta receptor type-1 [1]): 0.26 µM | IC50 (TGF-beta receptor type-1 [10]): 380 nM

SMILES: Nc1nc(-c2ccc(F)cc2)c(-c2ccc3ncccc3n2)s1 [GW785804X]
IC50 (MAP kinase p38 [16]): 490 nM | IC50 (TGF-beta receptor type-1 [1]): 0.03 µM | IC50 (TGF-beta receptor type-1 [4]): 10 nM | IC50 (TGF-beta receptor type-1 [17]): 40 nM

SMILES: Cc1cccc(-c2nc(N)sc2-c2ccc3ncccc3n2)n1
IC50 (MAP kinase p38 [6]): > 16 µM

SMILES: Cc1ccc(-c2nc(N)sc2-c2ccnc3ccccc23)nc1
IC50 (TGF-beta receptor type-1 [8]): > 10 µM | IC50 (TGF-beta receptor type-1 [1]): > 10 µM

SMILES: Nc1nc(-c2ccc(Cl)cn2)c(-c2ccnc3ccccc23)s1
IC50 (TGF-beta receptor type-1 [1]): > 10 µM | IC50 (TGF-beta receptor type-1 [18]): 1770 nM

SMILES: Cc1cccc(-c2n[nH]cc2-c2ccc3ncccc3n2)n1 [GW786460X]
IC50 [20]: > 16 µM | IC50 [21]: > 16 µM | IC50 [22]: > 16 µM | IC50 [23]: > 16 µM | IC50 [24]: > 16 µM | IC50 [25]: > 16 µM | IC50 [26]: > 16 µM

SMILES: CCOc1ccc2nc(-c3sc(N)nc3-c3ccccn3)ccc2n1
IC50 (TGF-beta receptor type-1 [8]): > 10 µM | IC50 (TGF-beta receptor type-1 [1]): > 10 µM

The next lines start with the values.

IC50 (TGF-beta receptor type-1 [1]): > 10 µM | IC50 (TGF-beta receptor type-1 [2]): 3.54 µM
SMILES: Nc1nc(-c2ccccn2)c(-c2ccc3ccccc3n2)s1

IC50 (TGF-beta receptor type-1 [1]): 0.05 µM | IC50 (MAP kinase p38 [6]): > 16 µM | IC50 (TGF-beta receptor type-1 [4]): 19 nM | IC50 (TGF-beta receptor type-1 [7]): 30 nM
SMILES: c1ccc(-c2n[nH]cc2-c2ccc3ncccc3n2)nc1

IC50 (TGF-beta receptor type-1 [8]): > 10 µM | IC50 (TGF-beta receptor type-1 [1]): > 10 µM
SMILES: COc1ccccc1-c1nc(N)sc1-c1ccnc2ccccc12

IC50 (TGF-beta receptor type-1 [1]): 0.22 µM | IC50 (TGF-beta receptor type-1 [9]): 30 nM
SMILES: Cc1ccnc2ccc(-c3sc(N)nc3-c3ccccn3)nc12

IC50 (TGF-beta receptor type-1 [1]): > 10 µM | IC50 (TGF-beta receptor type-1 [11]): 3.98 µM
SMILES: Nc1nc(-c2cccnc2)c(-c2ccnc3ccccc23)s1

IC50 (TGF-beta receptor type-1 [1]): 0.12 µM | IC50 (MAP kinase p38 [6]): > 16 µM | IC50 (TGF-beta receptor type-1 [4]): 20 nM | IC50 (TGF-beta receptor type-1 [12]): 40 nM
SMILES: Nc1nc(-c2ccccn2)c(-c2ccc3ncccc3n2)s1 [GW693481X]

IC50 (TGF-beta receptor type-1 [1]): > 10 µM | IC50 (TGF-beta receptor type-1 [13]): 11 µM
SMILES: Nc1nc(-c2ccccn2)c(-c2cccc3ccccc23)s1

IC50 (TGF-beta receptor type-1 [1]): > 10 µM | IC50 (TGF-beta receptor type-1 [14]): 7.94 µM
SMILES: Nc1nc(-c2ccccn2)c(-c2ccnc3ncccc23)s1

IC50 (TGF-beta receptor type-1 [1]): > 10 µM | IC50 (TGF-beta receptor type-1 [15]): 1020 nM
SMILES: Nc1nc(-c2cc(Cl)ccn2)c(-c2ccnc3ccccc23)s1

IC50 (TGF-beta receptor type-1 [1]): 6.67 µM | IC50 (TGF-beta receptor type-1 [19]): 1250 nM
SMILES: Nc1nc(-c2ccccc2F)c(-c2ccnc3ccccc23)s1

IC50 (TGF-beta receptor type-1 [1]): 6.58 µM | IC50 (TGF-beta receptor type-1 [27]): 1170 nM
SMILES: Nc1nc(-c2nccs2)c(-c2ccnc3ccccc23)s1

Reference: ChEMBL document CHEMBL1138735, “Identification of 1,5-naphthyridine derivatives as a novel series of potent and selective TGF-beta type I receptor inhibitors” (J Med Chem, 2004)
